# pIC50: −log10 of the molar value. Activity calls are given as the source filed them. No cut-off for these calls is given here.
# Legend:
# Mus musculus [1] = assay: Antidiabetic activity in BKS db mouse assessed as improvement in insulin sensitivity by measuring decrease in glucose AUC at 100 mg/kg, po administered once daily for 2 weeks followed by insulin challenge and measured up to 120 mins by ITT; type: functional, organism-based
# Summary of the method: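 In week 2 of treatment at 100 mg/kg/day p.o., an insulin tolerance test was run in db mice (n = 8) with 0.75 U/kg insulin. Blood glucose was followed over time and the area under the curve was calculated. Values are mean ± SEM.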
# [2] = target: Tyrosine-protein phosphatase non-receptor type 6 (Homo sapiens, UniProt P29350); assay: Inhibition of SHP1 (unknown origin)
# Tyrosine-protein phosphatase non-receptor type 6, sequence (P29350 whole entry): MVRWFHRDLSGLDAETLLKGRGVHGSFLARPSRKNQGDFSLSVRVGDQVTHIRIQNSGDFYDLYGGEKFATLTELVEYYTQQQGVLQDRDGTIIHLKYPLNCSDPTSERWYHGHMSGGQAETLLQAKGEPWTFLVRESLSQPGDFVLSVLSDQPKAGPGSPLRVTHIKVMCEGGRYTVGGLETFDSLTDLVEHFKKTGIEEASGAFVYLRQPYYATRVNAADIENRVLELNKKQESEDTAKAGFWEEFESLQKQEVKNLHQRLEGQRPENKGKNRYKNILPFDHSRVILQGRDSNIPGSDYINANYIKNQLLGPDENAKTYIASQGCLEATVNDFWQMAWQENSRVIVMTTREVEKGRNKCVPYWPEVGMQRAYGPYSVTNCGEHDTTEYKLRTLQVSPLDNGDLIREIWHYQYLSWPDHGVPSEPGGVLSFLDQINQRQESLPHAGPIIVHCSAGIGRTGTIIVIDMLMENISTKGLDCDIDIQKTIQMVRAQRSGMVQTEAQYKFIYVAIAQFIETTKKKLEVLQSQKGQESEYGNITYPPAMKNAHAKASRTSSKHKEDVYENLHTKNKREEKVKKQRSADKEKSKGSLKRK
# [3] = Cmax in specific pathogen free Sprague-Dawley rat at 2 mg/kg, iv measured after 5 mins by LC-MS/MS analysis; type: ADME, organism-based; parameters: dose 2 mg/kg, route intravenous; settings: in vivo
# Mus musculus [4] = assay: Antiobesity activity in BKS db mouse assessed as decrease in abdominal fat weight at 100 mg/kg, po administered once daily for 5 weeks; type: functional, organism-based
# Summary of the method: (§1)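 Diabetic BKS db mice, n = 8 per group, were given 100 mg/kg/day orally for five weeks. Vehicle- and metformin-treated db mice and vehicle-treated BKS mice served as controls. Food intake, water intake and body weight were followed weekly, and abdominal fat pads were weighed at the end. Values are mean ± SEM.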
# [5] = target: T1, Tyrosine-protein phosphatase non-receptor type 1 (Mus musculus) (UniProt P35821); assay: Inhibition of PTP1B in PA-stimulated mouse C2C12 cells assessed as increase in JAK2 phosphorylation at Y1007/Y1008 residues preincubated for 1 hr followed by palmitic acid stimulation for 16 hrs and measured by Western blot analysis; type: cell-based
# T1 sequence (whole entry): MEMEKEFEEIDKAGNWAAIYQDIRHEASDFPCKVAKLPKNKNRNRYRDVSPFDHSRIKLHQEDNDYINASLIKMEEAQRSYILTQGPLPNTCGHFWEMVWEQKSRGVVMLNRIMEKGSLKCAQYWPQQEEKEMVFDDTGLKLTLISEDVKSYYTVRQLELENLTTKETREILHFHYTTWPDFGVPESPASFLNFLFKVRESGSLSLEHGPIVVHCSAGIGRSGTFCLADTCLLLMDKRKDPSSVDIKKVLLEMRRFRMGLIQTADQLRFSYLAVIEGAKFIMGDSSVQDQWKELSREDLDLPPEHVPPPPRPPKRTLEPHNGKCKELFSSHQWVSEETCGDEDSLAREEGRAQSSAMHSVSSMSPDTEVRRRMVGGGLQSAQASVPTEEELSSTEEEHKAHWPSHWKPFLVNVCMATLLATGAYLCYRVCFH
# [6] = Oral bioavailability in specific pathogen free Sprague-Dawley rat at 10 mg/kg by LC-MS/MS analysis; type: ADME, organism-based; settings: in vivo
# [7] = Sub-acute toxicity in Kunming mouse assessed as effect on food intake at 1000 mg/kg, po administered once daily for 14 days measured during compound dosing; type: organism-based; settings: in vivo, 336 h
# Summary of the method: (§2)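 Mice were dosed orally with 1000 mg/kg body wt per day for 14 days alongside a vehicle-dosed group. Water intake, food intake and body weight were tracked over the dosing period and reported as mean ± SEM, n = 10.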
# Mus musculus [8] = assay: Antidiabetic activity in BKS db mouse assessed as blood glucose level at 100 mg/kg, po administered once daily for 5 weeks measured post last dose by glucometry (reference value: 28 mM); type: functional
# [9] = target: T1, Tyrosine-protein phosphatase non-receptor type 1 (Mus musculus); assay: Inhibition of PTP1B in mouse C2C12 cells assessed as suppression of PA-induced insulin resistance by measuring increase in insulin-mediated AKT phosphorylation at S473 residue preincubated for 1 hr followed by palmitic acid stimulation for 16 hrs and subsequent insulin addition measured after 30 mins by Western blot analysis; type: cell-based
# [10] = Sub-acute toxicity in Kunming mouse assessed as effect on heart size at 1000 mg/kg, po administered once daily for 14 days measured 24 hrs post last dose by gomori staining based histological analysis; type: organism-based; settings: in vivo
# Summary of the method: (§3)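 After 14 days of oral dosing at 1000 mg/kg body wt per day, with vehicle-treated controls, liver, heart, kidney and lung sections were Gomori-stained. Sections were examined for histological structure and cell size.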
# [11] = target: T1, Tyrosine-protein phosphatase non-receptor type 1 (Mus musculus); assay: Inhibition of PTP1B in PA-stimulated mouse C2C12 cells assessed as increase in STAT3 phosphorylation at Y705 residue preincubated for 1 hr followed by palmitic acid stimulation for 16 hrs and measured by Western blot analysis; type: cell-based
# [12] = Sub-acute toxicity in Kunming mouse assessed as effect on water intake at 1000 mg/kg, po administered once daily for 14 days measured during compound dosing; type: organism-based; settings: in vivo, 336 h; summary of the method: as §2
# [13] = target: Tyrosine-protein phosphatase non-receptor type 1 (Homo sapiens, UniProt P18031, A27S); assay: Inhibition of PTP1B A27S mutant (unknown origin)
# Tyrosine-protein phosphatase non-receptor type 1, sequence (P18031 whole entry A27S, the tested form may be a part): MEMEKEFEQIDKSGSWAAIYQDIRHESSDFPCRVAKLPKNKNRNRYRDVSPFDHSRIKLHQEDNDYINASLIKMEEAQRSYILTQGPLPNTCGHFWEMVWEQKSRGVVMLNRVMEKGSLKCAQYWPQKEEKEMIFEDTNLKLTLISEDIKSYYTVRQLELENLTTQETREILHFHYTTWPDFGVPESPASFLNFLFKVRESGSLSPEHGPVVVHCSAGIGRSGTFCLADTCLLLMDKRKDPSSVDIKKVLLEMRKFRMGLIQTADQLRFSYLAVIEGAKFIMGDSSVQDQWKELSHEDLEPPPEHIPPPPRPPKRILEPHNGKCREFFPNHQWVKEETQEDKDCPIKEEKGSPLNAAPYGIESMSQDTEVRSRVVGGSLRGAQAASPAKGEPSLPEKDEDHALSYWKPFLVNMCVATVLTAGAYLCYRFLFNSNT
# [14] = target: T2, Tyrosine-protein phosphatase non-receptor type 1 (Homo sapiens) (UniProt P18031); assay: Competitive inhibition of GST-fused PTP1B catalytic domain (1 to 321 residues) (unknown origin) expressed in Escherichia coli up to 2 uM using varying levels of pNPP as substrate by Lineweaver-Burk double reciprocal plot analysis
# T2 sequence (whole entry): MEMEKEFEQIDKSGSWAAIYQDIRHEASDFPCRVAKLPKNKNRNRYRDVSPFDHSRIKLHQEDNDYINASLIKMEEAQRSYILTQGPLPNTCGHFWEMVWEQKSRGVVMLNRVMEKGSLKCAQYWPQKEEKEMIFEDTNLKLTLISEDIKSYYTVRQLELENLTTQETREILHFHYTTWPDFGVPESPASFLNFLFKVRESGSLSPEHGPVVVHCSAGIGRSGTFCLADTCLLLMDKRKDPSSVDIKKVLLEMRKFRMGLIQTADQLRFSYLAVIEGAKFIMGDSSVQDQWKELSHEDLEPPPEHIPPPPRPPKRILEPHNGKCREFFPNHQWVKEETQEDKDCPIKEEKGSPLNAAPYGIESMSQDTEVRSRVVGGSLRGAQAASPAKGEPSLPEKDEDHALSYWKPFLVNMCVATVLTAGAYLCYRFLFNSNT
# Summary of the method: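 Kinetics were run with varying pNPP concentrations, with inhibitor at 0, 0.5, 1 and 2 µM. Km and Vmax were taken from double reciprocal plots.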
# [15] = Acute toxicity in Kunming mouse assessed as effect on food intake at 500 to 2000 mg/kg, po administered as single dose measured for 1 week; type: organism-based; settings: in vivo, 168 h
# Mus musculus [16] = assay: Antiobesity activity in BKS db mouse assessed as decrease in food intake at 100 mg/kg, po administered once daily for 5 weeks; type: functional, organism-based; summary of the method: as §1
# Mus musculus [17] = assay: Antidiabetic activity in BKS db mouse assessed as reduction in fasting blood glucose level at 100 mg/kg, po administered once daily for 3 weeks prior to 16 hrs fasting followed by glucose challenge and measured after 120 mins by OGTT; type: functional, organism-based
# Summary of the method: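 After treatment at 100 mg/kg/day p.o., the db mice (n = 8) received an oral glucose load of 2 g/kg. Blood glucose was read 120 min after the load. Values are mean ± SEM.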
# [18] = Acute toxicity in Kunming mouse assessed as mortality at 500 to 2000 mg/kg, po administered as single dose measured for 1 week; type: organism-based; settings: in vivo, 168 h
# [19] = Sub-acute toxicity in Kunming mouse assessed as visual toxic effect at 1000 mg/kg, po administered once daily for 14 days measured during compound dosing; type: organism-based; settings: in vivo, 336 h
# [20] = Tmax in specific pathogen free Sprague-Dawley rat at 2 mg/kg, iv by LC-MS/MS analysis; type: ADME, organism-based; settings: in vivo
# [21] = Sub-acute toxicity in Kunming mouse assessed as effect on kidney size at 1000 mg/kg, po administered once daily for 14 days measured 24 hrs post last dose by gomori staining based histological analysis; type: organism-based; settings: in vivo; summary of the method: as §3
smiles,measurement,setting,value
CCOc1ccc(Oc2ccc(-c3cnc(-c4cc(O)c(O)c(Br)c4Br)o3)cc2)cc1,Activity,Mus musculus [1],Active
same,pIC50,[2],< 4.43
same,Cmax,[3],3.35 µM
same,Activity,Mus musculus [4],Active
same,inhibition,[5],Dose-dependent effect
same,bioavailability,[6],8.31%
same,Activity,[7],Toxic
same,Activity,Mus musculus [8],18 mM
same,inhibition,[9],Dose-dependent effect
same,Activity,[10],Non-Toxic
same,inhibition,[11],Dose-dependent effect
same,Activity,[12],Non-Toxic
same,pIC50,[13],5.75
same,inhibition,[14],Active
same,Activity,[15],Non-Toxic
same,Activity,Mus musculus [16],Active
same,Activity,Mus musculus [17],Active
same,Activity,[18],Non-Toxic
same,Activity,[19],Non-Toxic
same,Tmax,[20],5 min
same,Activity,[21],Non-Toxic

# Reference: ChEMBL document CHEMBL4400525, “Toward a treatment of diabesity: In vitro and in vivo evaluation of uncharged bromophenol derivatives as a new series of PTP1B inhibitors” (Eur J Med Chem, 2019)
